The Kd is the equilibrium constant for the complex coming apart.

B1: NELF-E aptamer (parent)
chain: CCCAACGACUGCCGAGCGAGAUUACGCUUGAGCGCCCCACUGAGGAUGCCCACGGGCGAUUGGGGCACGG

The variants in the data set derive from B1. The experiment in a line: HiTS-RAP. Particulars: with NELF-E (Drosophila). The gist of the method: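 Aptamer DNA templates bearing a T7 promoter and a ter site were sequenced on an Illumina GAIIx flowcell. T7 RNA polymerase then transcribed them in situ, and GST-Tus halted transcription over 30 minutes at 37°C. After a 30-minute room-temperature equilibration with NELF-E-mOrange at 0.064 to 1000 nM in HEPES binding buffer, clusters were imaged, using only the first binding curve. Intensities normalised to sequencing intensity were averaged per sequence and fitted with weighted Hill fits to give Kd, retaining only fits whose variance stayed under 1,000,000.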
Take CCCAAUGACUGCCGAGCGAGAUUACGCUUGAGCACCCCACUGAGGAUGCCCACGGGCGAUUGGGGCACGG [C6U G34A]: the dissociation constant (Kd) was 6.54 nM.
To CCCAACAACUGCCGAGCGAGAUUACGCUUGAGCGCCCCGCUGAGGAUGCCCACGGGCGAUUGGGGCACGG [G7A A39G] belongs 12.1 nM.
The figure for CCCAACCGCUGCCGAGCGAGAUUACGCUUGAGCGCCCCACUGAGGAUGCCCACGGGCGAUUGGGGCACGG [G7C A8G] is 5.81 nM; for CCCAAUGACUGCCGAGCGAGAUUACGCUUGAGCGCCCCGCUGAGGAUGCCCACGGGCGAUUGGGGCACGG [C6U A39G] it is 11.6 nM.
The figure for CCCAAUGACUGCCGAGCGAGAUUACGCUUGAGCGCCCCACUGAGGAUGCCCACAGGCGAUUGGGGCACGG [C6U G54A] is 14.5 nM.
CCCAAUGACUUCCGAGCGAGAUUACGCUUGAGCGCCCCACUGAGGAUGCCCACGGGCGAUUGGGGCACGG [C6U G11U]: the Kd was 6.12 nM.
To CCCAAUGACUACCGAGCGAGAUUACGCUUGAGCGCCCCACUGAGGAUGCCCACGGGCGAUUGGGGCACGG [C6U G11A] belongs 5.43 nM; to CCCAAUGACUGCCGAGCGAGAUUACGCUUGAGCGCCCCACUGAGGAUGCCCACGGGCGAUAGGGGCACGG [C6U U61A], 38.1 nM.
To CCCAACAACUGCCGAGCGAGAUUACGCUGGAGCGCCCCACUGAGGAUGCCCACGGGCGAUUGGGGCACGG [G7A U29G] belongs 6.46 nM; to CCCAACAACUGCGGAGCGAGAUUACGCUUGAGCGCCCCACUGAGGAUGCCCACGGGCGAUUGGGGCACGG [G7A C13G], 6.51 nM; to CCCAAUGACUGCCGAGCGAGAUUACGCUUGAGCGCCCCACUGAGGAUGCCCACGAGCGAUUGGGGCACGG [C6U G55A], 7.75 nM.
To CCCAAGGACUGCCGAGCGAGAUUACGCUUGAGCGCCCCACUGAGGAUGCCCACGGGCGAGUGGGGCACGG [C6G U60G] belongs 5.7 nM.
Consider CCCAACAACUGCCGAUCGAGAUUACGCUUGAGCGCCCCACUGAGGAUGCCCACGGGCGAUUGGGGCACGG [G7A G16U], for which the Kd was 5.55 nM.
The figure for CCCAAUGACUGCCGUGCGAGAUUACGCUUGAGCGCCCCACUGAGGAUGCCCACGGGCGAUUGGGGCACGG [C6U A15U] is 6.25 nM; for CCCAAUGACUGCCGAGCGAGAUUACGCUUGAGCGCCCCACUGAGGAUGCCCACGGGCGAUUGGGGCACGG [C6U] it is 5.29 nM.
On to CCCAAUGACUGCCGAGCGAGAGUACGCUUGAGCGCCCCACUGAGGAUGCCCACGGGCGAUUGGGGCACGG [C6U U22G], for which the Kd was 5.57 nM.
The figure for CCCAAUUACUGCCGAGCGAGAUUACGCUUGAGCGCCCCACUGAGGAUGCCCACGGGCGAUUGGGGCACGG [C6U G7U] is 6.71 nM; for CCCAAUGACUGCCGAGCGAGAUUAGGCUUGAGCGCCCCACUGAGGAUGCCCACGGGCGAUUGGGGCACGG [C6U C25G] it is 7.85 nM; for CCCAACAACUGCCGAGCGAGAUUACGCUUGAGCGCCCCACGGAGGAUGCCCACGGGCGAUUGGGGCACGG [G7A U41G] it is 6.05 nM.
The figure for CCCAAUGACUGCCAAGCGAGAUUACGCUUGAGCGCCCCACUGAGGAUGCCCACGGGCGAUUGGGGCACGG [C6U G14A] is 7.01 nM; for CCCAAUGACUGCCUAGCGAGAUUACGCUUGAGCGCCCCACUGAGGAUGCCCACGGGCGAUUGGGGCACGG [C6U G14U] it is 7.02 nM.
On to CCCAAUGACUGCCGAGCGAGAUUACGCUGGAGCGCCCCACUGAGGAUGCCCACGGGCGAUUGGGGCACGG [C6U U29G], for which the Kd was determined as 5.8 nM.
The figure for CCCAAUGACUGCCGAGCGAGAUUACGCUAGAGCGCCCCACUGAGGAUGCCCACGGGCGAUUGGGGCACGG [C6U U29A] is 5.66 nM; for CCCAACAACUUCCGAGCGAGAUUACGCUUGAGCGCCCCACUGAGGAUGCCCACGGGCGAUUGGGGCACGG [G7A G11U] it is 7.32 nM.
To CCCAACAACUGCCUAGCGAGAUUACGCUUGAGCGCCCCACUGAGGAUGCCCACGGGCGAUUGGGGCACGG [G7A G14U] belongs 6.75 nM.
With CCCAACAACUGCCGAGCGUGAUUACGCUUGAGCGCCCCACUGAGGAUGCCCACGGGCGAUUGGGGCACGG [G7A A19U], the Kd is 8.57 nM.
As to CCCAACAACUGCCGAGCGAGAUUACGCUUGAGCGCCCCACUGAGGAUGCCCACGGGCGAUUGAGGCACGG [G7A G63A], the dissociation constant Kd is 14.4 nM.
The figure for CCCAACUUCUGCCGAGCGAGAUUACGCUUGAGCGCCCCACUGAGGAUGCCCACGGGCGAUUGGGGCACGG [G7U A8U] is 6.38 nM.
To CCCAACUCCUGCCGAGCGAGAUUACGCUUGAGCGCCCCACUGAGGAUGCCCACGGGCGAUUGGGGCACGG [G7U A8C] belongs 7.45 nM; to CCCAACUGCUGCCGAGCGAGAUUACGCUUGAGCGCCCCACUGAGGAUGCCCACGGGCGAUUGGGGCACGG [G7U A8G], 5.66 nM; to CCCAAUGACUGCCGAGUGAGAUUACGCUUGAGCGCCCCACUGAGGAUGCCCACGGGCGAUUGGGGCACGG [C6U C17U], 6.39 nM.
The figure for CCCAAUGACUGCCGAGGGAGAUUACGCUUGAGCGCCCCACUGAGGAUGCCCACGGGCGAUUGGGGCACGG [C6U C17G] is 6.11 nM; for CCCAAUGACUGCCGAGCGAGAUUACGCUUGAGCGCCCCACUGAGGAUGCCCACGGGCGGUUGGGGCACGG [C6U A59G] it is 69.1 nM.
Consider CCCAACAACUGCCGAGCGAGAUGACGCUUGAGCGCCCCACUGAGGAUGCCCACGGGCGAUUGGGGCACGG [G7A U23G], for which the Kd is 5.95 nM.
To CCCAAUGACUGCCGAGCGAGAUUACGCUUGGGCGCCCCACUGAGGAUGCCCACGGGCGAUUGGGGCACGG [C6U A31G] belongs 8.72 nM.
The figure for CCCAACUACUGCCGAGCGGGAUUACGCUUGAGCGCCCCACUGAGGAUGCCCACGGGCGAUUGGGGCACGG [G7U A19G] is 6.23 nM; for CCCAACUACUGCCGAGCGUGAUUACGCUUGAGCGCCCCACUGAGGAUGCCCACGGGCGAUUGGGGCACGG [G7U A19U] it is 6.31 nM; for CCCAAUGACUGCCGAGCGAGAUUACACUUGAGCGCCCCACUGAGGAUGCCCACGGGCGAUUGGGGCACGG [C6U G26A] it is 4.04 nM.
For the variant CCCAAUGACGGCCGAGCGAGAUUACGCUUGAGCGCCCCACUGAGGAUGCCCACGGGCGAUUGGGGCACGG [C6U U10G], the Kd turned out to be 5.57 nM.

Values taken from the RNAGym collection of RNA variant scans (doi:10.1038/nmeth.2970).
